HCV NS3 hel inh = inhibitors of HCV NS3 helicase, primary screen, biochemical, Cy5 molecular beacon fluorescence | inhibition, % at 10.9 µM | 290,000 compounds, 0.56% hits | NS3 helicase DNA unwinding;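 active = inhibition above the mean of all tested compounds plus 3 SD, set per campaign, cut at about 35% in these data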;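 also: 0% = DMSO wells and 100% = thioflavine S control wells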
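test system = hepatitis C virus NS3 helicase domain fragment enzyme | reagent = annealed dual-labelled DNA beacon duplex, ATP-started | times = 1 h at 25 °C | detection = Cy5 fluorescence, 0 and 60 min reads | read-out basis = percent inhibition from t60/t0 fluorescence ratio | control set = DMSO and thioflavine S | replication = one well per compound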
DNA FID counter = compounds displacing fluorescent DNA intercalator, primary screen, artefact control for HCV NS3 helicase inhibitor project, biochemical, FID fluorescence; DNA fluorescent intercalator displacement; inhibition, % at 7.9 µM; 290,000 compounds, 0.17% hits; AID 1845, 2009; in the data active = inhibition above about 37%;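 also: 0% = vehicle and 100% = reference compound; higher means more ethidium bromide displaced from hairpin DNA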
VIM-2 inh = VIM-2 metallo-beta-lactamase inhibitors, primary screen, biochemical, epi-absorbance readout, Pseudomonas aeruginosa enzyme; purified VIM-2, nitrocefin hydrolysis, epi-absorbance fluorescence; inhibition, % at 5.6 µM; 290,000 compounds, 0.89% hits;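 active = inhibition above the mean of all tested compounds plus 3 SD, cutoff set per screening run, cut at about 7.5% in these data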;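 also: red hydrolysis product quenches plate fluorescence so inhibitors raise well fluorescence; 0% = enzyme with DMSO and 100% = DMSO without enzyme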
IMP-1 inhibitor = IMP-1 metallo-beta-lactamase inhibitors, primary screen, biochemical, epi-absorbance readout, Pseudomonas aeruginosa enzyme; purified IMP-1, nitrocefin hydrolysis, epi-absorbance fluorescence; inhibition, % at 5.6 µM; AID 1556, 2009; metallo-beta-lactamase IMP-1 (Pseudomonas aeruginosa); 290,000 compounds, 0.45% hits;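 active = inhibition above the mean plus 3 SD of all compounds in the same screening run, cut at about 4.5% in these data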;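 also: 0% = IMP-1 with DMSO and 100% = DMSO wells lacking enzyme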
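System: Purified recombinant IMP-1 metallo-beta-lactamase enzyme | Measured by: Fluorescence quenching readout, ex 480/em 530 nm | Replication: Singlicate | Incubation: 15 min preincubation plus 25 min reaction at 25 °C | Evaluation: Percent inhibition from optical density relative to buffer-blank wells | Benchmarks: DMSO with and without IMP-1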
Starred values were filed as active, the others as inactive. Compounds with a hit are over-represented: about 1.9% of the library has one in this group of screens.

SMILES	HCV NS3 hel inh	DNA FID counter	VIM-2 inh	IMP-1 inhibitor
CCN(CCCNC(=O)Cn1ncc2c([nH]c3ccc(C)cc32)c1=O)c1cccc(C)c1	-12	-8	-3	0
COc1ccc(NC(=O)CCS(=O)(=O)c2ccc(OC)cc2)cc1	-9	-4	-2	-1
CC(=O)Oc1ccc(/C=N\NC(=O)c2cc3c(ccc4ccccc43)o2)cc1	-11	-24	-2	4.9*
O=C1c2ccccc2S(=O)(=O)N1CC(O)COc1ccc(Br)cc1 (configuration not stated)	-5	-11	0	5.3*
COc1cccc(OCCNc2cc(N3CCCCC3)ccc2[N+](=O)[O-])c1	4	-1	1	47*
Cc1nnc2ccc(-c3cccc(NC(=O)c4ccc(Br)o4)c3)nn12	-1	-14	10*	-3
O=C(O)c1cc(NC(=O)c2cccc(N3C(=O)c4ccccc4C3=O)c2)cc(C(=O)O)c1	-5	-10	-2	0
COc1cccc(Nc2cc(C)nc3nc(C)nn23)c1	-3	-2	11*	-1
O=C(N/N=C/c1ccccc1O)C(=O)Nc1ccccn1	8	-6	-4	-2
Cc1ccccc1CC(=O)Nc1ccc(C(=O)N2CCCC2)cc1	33	-35	-3	-4
CC(NCC(O)c1ccc([N+](=O)[O-])cc1)C12CC3CC(CC(C3)C1)C2 (configuration not stated)	-25	38*	2	0
Cc1ccnc(NC(=O)Nc2ccc3c(c2)OCO3)c1	-6	-1	-3	-1
COc1ccc(CNc2ncc(-c3ccccc3)n2C)cc1	-14	9	-2	-1
CN(C)/C=N/C1=C(C#N)C(c2ccc(Br)cc2)c2ccc3ccccc3c2O1 (configuration not stated)	19	-17	-2	6.1*
CCCCn1c2ccc(F)cc2c2nnc(SCCN3CCCCC3)nc21	-19	-5	8.4*	-4
COc1ccc(Nc2cc(C)nc3nc(C)nn23)c(OC)c1	-10	-12	12*	-3
CCN(Cc1ccccc1)S(=O)(=O)c1ccc(C(=O)N(CCCN(C)C)c2nc3c(F)cccc3s2)cc1	-41	15	-1	-1
c1ccc(-c2noc(CN3CCCC(OCc4ccccn4)C3)n2)cc1 (configuration not stated)	-10	60*	-2	-2
CN(C)c1ccnc(Nc2ccc(O)cc2)c1C#N	6	-10	0	-2
CCCN(CCC)S(=O)(=O)c1ccc(C(=O)NNc2nc(-c3ccccc3)c3cc(Br)ccc3n2)cc1	-5	3	-7	-3
COc1ccc(/C=N/Nc2ccc([N+](=O)[O-])cc2)cc1O	-6	21	0	-1
COc1cc2c(c(OC)c1OC)CCc1cnoc1-2	-3	-6	-1	-2
O=C(O)C1C2C=CC(C2)C1C(=O)NCc1ccc(Cl)cc1Cl (configuration not stated)	0	-10	-1	7.6*
C=CCn1c(SCC(=O)Nc2ccc(OC)cc2)nc2c([nH]c3ccccc32)c1=O	5	-7	-1	0
Cc1ccccc1NC(=O)C1c2cccc[n+]2CC(=O)N1c1c(C)cccc1C (configuration not stated)	2	-4	-1	14*
SMILES	HCV NS3 hel inh	DNA FID counter	VIM-2 inh	IMP-1 inhibitor
CC(OC(=O)CNC(=O)c1ccc2ccccc2c1)C(=O)NC1CCCCC1C (configuration not stated)	-16	-43	1	-4
CCOc1ccccc1N(C)C(=O)CCS(=O)(=O)c1ccc2c(c1)NC(=O)C(C)S2 (configuration not stated)	-1	-46	-2	-3
Cc1noc(NS(=O)(=O)c2ccc(NC(=O)CS(=O)(=O)c3ccccc3)cc2)c1C	0	-6	-1	-2
CC(/C=N/NC(=O)CNc1n[nH]c(=O)[nH]c1=O)c1ccccc1 (configuration not stated)	1	-8	-4	-2
Nc1c(Cl)c(Cl)nc(C(=O)OCC(=O)NC2CCCCC2)c1Cl	0	-13	-2	0
O=C(NCCNc1ccc2ccccc2c1)c1cccn2c(=O)c3sccc3nc12	-2	0	8.1*	-3
CCc1nc(NCc2cccnc2)c2oc3ccccc3c2n1	-6	-15	11*	-3
Cc1c(OCC(=O)NCC2CCC(C(=O)O)CC2)ccc2c3c(c(=O)oc12)CCC3 (configuration not stated)	10	-42	9.4*	-4
COc1ccc(CNC(=O)CN(C(=O)c2csnn2)c2ccc(F)cc2)cc1	-2	-12	-2	-1
CCCc1nc2oc3c(NCCN(C)C)ncnc3c2c2c1CCCC2	-36	21	6	0
CCCCn1c(N)c(-c2nc3ccccc3o2)c2c([N+](=O)[O-])nn(C)c(=O)c21	3	0	-4	-4
S=c1[nH]nc(-c2ccc(Cl)cc2Cl)n1-c1ccc2c(c1)OCCO2	5	-30	9.2*	-5
Cc1ccc(C(C(=O)Nc2ccc(C(C)C)cc2)N(C)C(=O)c2ccc(=O)[nH]c2)cc1 (configuration not stated)	-6	-23	-1	-2
C=CCn1c(=N)c(S(=O)(=O)c2ccc(C)c(C)c2)cc2c(=O)n3ccccc3nc21	-6	20	12*	-1
Cn1c2ccc(F)cc2c2nnc(SCCN3CCCCC3)nc21	21	7	12*	-2
Cc1nn(C)cc1-c1n[nH]c(=S)n1-c1ccc(Cl)cc1	-4	-10	9.2*	-3
COc1ccc(/C=C/C(=O)c2ccccn2)cc1	14	-15	9.6*	1
CCCCCn1c(=O)[nH]c2cc(C(=O)NCCCN(C)Cc3ccccc3)ccc2c1=O	-19	9	1	-2
Nc1cc(Cl)ccc1Nc1ccncc1	-4	-1	-4	-1
Cc1cc(C)n2c3c(c(C#N)c2n1)CCCC3	-2	-6	7.7*	-8
CCOC(=O)C(=CNc1ccc(NC2=NCC(C)(C)S2)cc1)C(=O)OCC	-16	-1	10*	-5
CCOC(=O)c1c(NC(=O)CN2C(=O)CN(C)C2=O)sc(C)c1C	-2	-16	3	11*
S=c1nc(-c2csc3c2CCCC3)[nH][nH]1	4	-2	-4	-3
COc1cc(NC(=O)c2cc3sccc3n2C)cc(OC)c1	-7	-8	1	6.4*
COCCCNC(=S)NNC(=O)c1csc(C)n1	2	-8	-2	8.7*
CCOc1ccc(Nc2nc(NCC3CCCO3)c3ccccc3n2)cc1 (configuration not stated)	-63	39*	1	-1
O=C(NN=C1C2CC3CC(C2)CC1C3)c1ccccc1O	0	-8	-4	-3
O=S1(=O)N=C(N(CCO)/N=C/c2ccc(Cl)cc2)c2ccccc21	-1	-26	1	-1
Cc1oc(-c2cccs2)nc1CS(=O)CC(=O)NCCCOC(C)C (configuration not stated)	7	-8	0	-1
CNC[C@H](Cc1ccccc1)NC[C@@H](Cc1cccc2ccccc12)NCCc1ccc(C)cc1	-88	37*	-3	-3
